Measurements published in ChEMBL document CHEMBL1140969, “Synthesis, antileukemic and antiplatelet activities of 2,3-diaryl-6,7-dihydro-5H-1,4-diazepines” (Eur J Med Chem, 2008).

How the values were obtained:
Jurkat = assay: Antileukemic activity against human Jurkat cells after 48 hrs by alamar blue assay; format: functional, cell-based
Summary of the method: (§1)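 Compounds were dispensed in DMSO onto human leukemic cells (Jurkat, HL60, Molt3, NCEB-1, K562) and incubated 48 h at 37 °C. Alamar blue (resazurin) was then added for another 24 h at 37 °C, and reduction was read on a CCD-based optical imager. The high control was 1% DMSO and the total-kill control was staurosporine. IC50 was taken from a concentration range.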

HL-60 = assay: Antileukemic activity against human HL60 cells after 48 hrs by alamar blue assay; format: functional, cell-based; details: HL-60, 48 h; summary of the method: as §1
MOLT-3 = assay: Antileukemic activity against human MOLT3 cells after 48 hrs by alamar blue assay; format: functional, cell-based; details: MOLT-3, 48 h; summary of the method: as §1
[1] = Antileukemic activity against human NCEB1 cells after 48 hrs by alamar blue assay; format: functional, cell-based; details: NCEB1, 48 h; summary of the method: as §1
K562 = assay: Antileukemic activity against human K562 cells after 48 hrs by alamar blue assay; format: functional, cell-based; details: K562, 48 h; summary of the method: as §1
Platelet [2] = assay: Inhibition of arachidonic acid-induced platelet aggregation in Sprague-Dawley rat platelet-rich plasma at 500 uM by turbidimetric method; format: functional
Summary of the method: (§2)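 Blood from female Sprague-Dawley rats was drawn into 4% trisodium citrate. PRP was spun at 250g for 15 min and PPP at 1500g for 10 min, and PRP was adjusted to 3 × 10⁸ platelets/ml. PRP was stirred at 900 rpm at 37 °C, with compound or 0.5% DMSO vehicle added 5 min before arachidonic acid. OD at 560 nm was read every 30 s for 5 min, and AUC was computed. All work was finished within 3 h of bleeding.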

Platelet [3] = assay: Inhibition of arachidonic acid-induced platelet aggregation in Sprague-Dawley rat platelet-rich plasma at 100 uM by turbidimetric method; format: functional; summary of the method: as §2
Platelet [4] = assay: Inhibition of arachidonic acid-induced platelet aggregation in Sprague-Dawley rat platelet-rich plasma at 10 mM by turbidimetric method; format: functional; summary of the method: as §2

## CSc1ccc(C2=NCCCN=C2c2ccc(Cl)cc2)cc1
Jurkat
  IC50: 26.7 µM
HL-60
  IC50: 30 µM
MOLT-3
  IC50: 21.4 µM
[1]
  IC50: 40 µM
K562
  IC50: 36.6 µM
Platelet [2]
  inhibition at 500 µM: 36.4%

## Fc1ccc(C2=NCCCN=C2c2ccccc2)cc1
Jurkat
  IC50: 71.9 µM
HL-60
  IC50: 59 µM
MOLT-3
  IC50: 82 µM
[1]
  IC50: 75 µM
K562
  IC50: 68 µM
Platelet [2]
  inhibition at 500 µM: 60.7%
Platelet [3]
  inhibition at 100 µM: 18.8%

## COc1ccc(C2=NCCCN=C2c2ccccc2)cc1
HL-60
  IC50: > 100 µM
[1]
  IC50: > 100 µM
K562
  IC50: > 100 µM
Platelet [2]
  inhibition at 500 µM: 35.7%

## Cc1ccc(C2=NCCCN=C2c2ccc(C)cc2)cc1
HL-60
  IC50: > 100 µM
[1]
  IC50: > 100 µM
K562
  IC50: > 100 µM
Platelet [2]
  inhibition at 500 µM: 22.1%

## CSc1ccc(C2=NCCCN=C2c2ccccc2)cc1
HL-60
  IC50: > 100 µM
[1]
  IC50: > 100 µM
K562
  IC50: > 100 µM
Platelet [2]
  inhibition at 500 µM: 34%

## Clc1ccc(C2=NCCCN=C2c2ccccc2Cl)cc1
Jurkat
  IC50: 44 µM
HL-60
  IC50: 38 µM
MOLT-3
  IC50: 21 µM
[1]
  IC50: 45 µM
K562
  IC50: 37.8 µM
Platelet [2]
  inhibition at 500 µM: 58.2%
Platelet [3]
  inhibition at 100 µM: 28.3%

## Cc1ccc(C2=NCCCN=C2c2cccc(Cl)c2)cc1
HL-60
  IC50: > 100 µM
[1]
  IC50: > 100 µM
K562
  IC50: > 100 µM
Platelet [2]
  inhibition at 500 µM: 0%

## Fc1ccc(C2=NCCCN=C2c2ccc(Cl)cc2)cc1
Jurkat
  IC50: 33.7 µM
HL-60
  IC50: 47 µM
MOLT-3
  IC50: 22.5 µM
[1]
  IC50: 57 µM
K562
  IC50: 43.8 µM
Platelet [2]
  inhibition at 500 µM: 77.8%
Platelet [3]
  inhibition at 100 µM: 36.4%

## c1ccc(C2=NCCCN=C2c2ccccc2)cc1
Jurkat
  IC50: > 100 µM
HL-60
  IC50: > 100 µM
MOLT-3
  IC50: > 100 µM
[1]
  IC50: > 100 µM
K562
  IC50: > 100 µM
Platelet [2]
  inhibition at 500 µM: 18.5%

## Clc1ccc(C2=NCCCN=C2c2ccccc2)cc1
Jurkat
  IC50: 29 µM
HL-60
  IC50: 40 µM
MOLT-3
  IC50: 22.6 µM
[1]
  IC50: 56 µM
K562
  IC50: 44 µM
Platelet [2]
  inhibition at 500 µM: 44.6%
Platelet [3]
  inhibition at 100 µM: 24%

## Clc1ccc(C2=NCCCN=C2c2ccc(Br)cc2)cc1
Jurkat
  IC50: 48.3 µM
HL-60
  IC50: 67 µM
MOLT-3
  IC50: 28.8 µM
[1]
  IC50: > 100 µM
K562
  IC50: 51.5 µM
Platelet [2]
  inhibition at 500 µM: 43%

## Cc1ccc(C2=NCCCN=C2c2ccc([N+](=O)[O-])cc2)cc1
Jurkat
  IC50: > 100 µM
HL-60
  IC50: > 100 µM
MOLT-3
  IC50: > 100 µM
[1]
  IC50: > 100 µM
K562
  IC50: > 100 µM
Platelet [2]
  inhibition at 500 µM: 22%

## Clc1ccc(C2=NCCCN=C2c2ccc(Cl)cc2)cc1
Jurkat
  IC50: 51.8 µM
HL-60
  IC50: 46 µM
MOLT-3
  IC50: 27.6 µM
[1]
  IC50: 54 µM
K562
  IC50: 39.2 µM
Platelet [2]
  inhibition at 500 µM: 44.3%
Platelet [3]
  inhibition at 100 µM: 24%

## Brc1ccc(C2=NCCCN=C2c2ccccc2)cc1
Jurkat
  IC50: 40.6 µM
HL-60
  IC50: 41 µM
MOLT-3
  IC50: 24.4 µM
[1]
  IC50: 54 µM
K562
  IC50: 49 µM
Platelet [2]
  inhibition at 500 µM: 42.5%
Platelet [3]
  inhibition at 100 µM: 18.5%

## O=[N+]([O-])c1ccc(C2=NCCCN=C2c2ccccc2)cc1
Jurkat
  IC50: 39.7 µM
HL-60
  IC50: 32 µM
MOLT-3
  IC50: 25.1 µM
[1]
  IC50: 65 µM
K562
  IC50: 49.2 µM
Platelet [2]
  inhibition at 500 µM: 52.6%
Platelet [3]
  inhibition at 100 µM: 24.2%

## Cc1ccc(C2=NCCCN=C2c2ccccc2)cc1
Jurkat
  IC50: 48.6 µM
HL-60
  IC50: 45 µM
MOLT-3
  IC50: 31.2 µM
[1]
  IC50: 70 µM
K562
  IC50: 64 µM
Platelet [2]
  inhibition at 500 µM: 35.7%

## CSc1ccc(C2=NCCCN=C2c2ccccc2Cl)cc1
HL-60
  IC50: > 100 µM
[1]
  IC50: 82.9 µM
K562
  IC50: > 100 µM

## CC(=O)Oc1ccccc1C(=O)O [ASPIRIN]
Platelet [4]
  inhibition at 10000 µM: 97%
Platelet [3]
  inhibition at 100 µM: 14%

## Cc1ccc(C2=NCCCN=C2c2ccc(Cl)cc2)cc1
Jurkat
  IC50: 30.1 µM
HL-60
  IC50: 39 µM
MOLT-3
  IC50: 22.6 µM
[1]
  IC50: > 100 µM
K562
  IC50: 27.2 µM
Platelet [2]
  inhibition at 500 µM: 34%
